Results from different studies.
Protocols differ between the studies behind these lines.
ST14: Suppressor of tumorigenicity 14 protein (ST14, Homo sapiens, UniProt Q9Y5Y6)
CDK2 with cyclin A2: Cyclin-dependent kinase 2, with cyclin A2 (CDK2, Homo sapiens, UniProt P24941)
Oprd1: Delta-type opioid receptor (Oprd1, Rattus norvegicus, UniProt P33533)

With `Cc1cc([C@@H](C)Nc2ccccc2C(=O)O)c2nc(N3CCC(F)(F)CC3)c(C#N)c(=O)n2c1` the remaining binding was 100% (Tyrosine-protein kinase ZAP-70 (ZAP70, Homo sapiens, UniProt P43403); binding; competition with immobilised ligand; 1 µM).
`CC(C)[C@@H](CC(=O)N[C@@H](CCCNC(=N)N)C(=O)c1nc2ccccc2s1)NC(=O)[C@H](Cc1cscn1)NC(=O)CCc1ccccc1` gave a remaining activity of 81% (ST14; enzyme activity; inhibitor; 0.1 µM).
`CC(=O)c1c(C)c2cnc(Nc3ccc(N4CCNCC4)cn3)nc2n(C2CCCC2)c1=O` gave an activity vs control of 79% (Cyclin-dependent kinase 2 (CDK2, Homo sapiens, UniProt P24941); enzyme activity; inhibitor; ADP detection; 1 µM).
For `CC(C)Oc1ccc(S(=O)(=O)c2ccc(Oc3cc(OCC(N)=O)c(C(=O)C(Cl)Cl)cc3[N+](=O)[O-])cc2)cc1`, the inhibition was 31.5% ([Pyruvate dehydrogenase (acetyl-transferring)] kinase isozyme 4, mitochondrial (PDK4, Homo sapiens, UniProt Q16654); enzyme activity; inhibitor; ATP luminescence; 10 µM).
For `CNC(=O)c1cc(Oc2ccc(NC(=O)Nc3ccc(Cl)c(C(F)(F)F)c3)cc2)ccn1`, the inhibition was 36.7% (CDK2 with cyclin A2; enzyme activity; inhibitor; 10 nM).
`N=C(N)NCCC[C@H](NC(=O)[C@H](Cc1ccc2ccccc2c1)NC(=O)[C@H](Cc1cscn1)NC(=O)CCc1ccccc1)C(=O)c1nc2ccccc2s1` has a remaining activity of 8% (ST14; enzyme activity; inhibitor; 0.1 µM).
With `COc1ccc(CN2C[C@](C)(O)[C@@H]3C[C@H]2[C@@H](C)c2nc4ccccc4c(-c4ccccc4)c23)cc1` the inhibition was 0% (Oprd1; ligand displacement; radioligand; 1 µM).
The remaining activity of `CC1([C@H](NC(=O)[C@H](Cc2cscn2)NC(=O)CCc2ccccc2)C(=O)N[C@@H](CCCNC(=N)N)C(=O)c2nc3ccccc3s2)CC1` is reported as 69% (ST14; enzyme activity; inhibitor; 0.1 µM).
`CNc1ncc2c(/C=C/C(=O)N3CCC(OC)CC3)nn(Cc3cccc(C(F)(F)F)c3)c2n1` has a remaining activity of 100% (CDK2 with cyclin A2; enzyme activity; inhibitor; radiometric; 1 µM).
`CC(C)(NC(=O)[C@H](Cc1cscn1)NC(=O)CCc1ccccc1)C(=O)N[C@@H](CCCNC(=N)N)C(=O)c1nc2ccccc2s1` has a remaining activity of 4% (ST14; enzyme activity; inhibitor; 0.1 µM).
For `C=CC(=O)N1CCC(COCC(=O)N2CCN(c3nc(-c4cnc(N)nc4C(F)F)nc(N4CCOC[C@@H]4C)n3)CC2)CC1`, the remaining binding was 100% (Mitogen-activated protein kinase 6 (MAPK6, Homo sapiens, UniProt Q16659); binding; competition with immobilised ligand; 1 µM).
`CC(C)C[C@@H](C(=O)N[C@@H](CCCNC(=N)N)C(=O)c1nc2ccccc2s1)N(C)C(=O)[C@H](Cc1cscn1)NC(=O)CCc1ccccc1` gave a remaining activity of 50% (ST14; enzyme activity; inhibitor; 0.1 µM).
The inhibition of `CC(=O)Nc1c(N)nc(SCC(=O)NN)[nH]c1=O` is reported as 41.2% (CDK2 with cyclin A2; enzyme activity; inhibitor; 0.1 µM).
With `CC(C)(C)C[C@H](NC(=O)[C@H](Cc1cscn1)NC(=O)CCc1ccccc1)C(=O)N[C@@H](CCCNC(=N)N)C(=O)c1nc2ccccc2s1` the remaining activity was 34% (ST14; enzyme activity; inhibitor; 0.1 µM).
With `Cc1cc(NC(=O)c2cccc(NC(=O)/C=C/CN(C)C)c2)ccc1Nc1nccc(-c2cccnc2)n1` the remaining binding was 0% (Mitogen-activated protein kinase 10 (MAPK10, Homo sapiens, UniProt P53779); binding; competition with immobilised ligand; 1 µM).
The inhibition of `C[C@H]1c2nc3ccccc3c(-c3ccccc3)c2[C@H]2C[C@@H]1N(Cc1ccccc1)C[C@]2(C)O` is reported as 0% (Oprd1; ligand displacement; radioligand; 1 µM).
With `CC(=O)Nc1c(N)nc(SCC(=O)N/N=C/c2ccc([N+](=O)[O-])cc2)[nH]c1=O` the inhibition was 8.37% (CDK2 with cyclin A2; enzyme activity; inhibitor; 5 nM).
With `COc1cc(-c2cncc3c2CN(C)Cc2cc(N4CCNCC4)ccc2-3)cc(OC)c1OC` the remaining activity was 94% (Tyrosine-protein kinase Fyn (FYN, Homo sapiens, UniProt P06241); enzyme activity; inhibitor; 1 µM).
